How the values were obtained:
Type in all cases: functional
MDA-MB-231 = experiment: Cytotoxicity against human MDA-MB-231 cells assessed as cell growth at 10 uM; conditions: read-out: Activity
How it was run: (§1)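 NCI-60 screen: cells grown in RPMI 1640 with 5% FBS and 2 mM L-glutamine, plated at 5000–40,000 cells/well according to doubling time, and preincubated 24 h at 37 °C, 5% CO2. The single 10 µM dose (DMSO stock) was added, then incubated 48 h. Cells were TCA-fixed and stained with 0.4% SRB, read at 515 nm, and growth % calculated against time-zero and control plates.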

NCI-H322M = experiment: Cytotoxicity against human NCI-H322M cells assessed as cell growth at 10 uM; conditions: read-out: Activity; how it was run: as §1
A498 = experiment: Cytotoxicity against human A498 cells assessed as cell growth at 10 uM; conditions: read-out: Activity
How it was run: (§2)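 Single-dose NCI-60 screen at 10 µM. Cells were grown in RPMI 1640 with 5% FBS and 2 mM L-glutamine, then treated for 48 h at 37 °C. Protein was measured by SRB staining with absorbance at 515 nm. Percentage growth was recorded, and inhibition percentage was calculated as 100 minus growth percentage.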

[1] = Cytotoxicity against human Hs 578T cells assessed as cell growth at 10 uM; conditions: read-out: Activity; how it was run: as §2
CCRF-CEM = experiment: Cytotoxicity against human CCRF-CEM cells assessed as cell growth at 10 uM; conditions: read-out: Activity; how it was run: as §2
COLO 205 = experiment: Cytotoxicity against human COLO205 cells assessed as cell growth at 10 uM; conditions: read-out: Activity; how it was run: as §2
T47D = experiment: Cytotoxicity against human T47D cells assessed as cell growth at 10 uM; conditions: read-out: Activity; how it was run: as §1
OVCAR-4 = experiment: Cytotoxicity against human OVCAR4 cells assessed as cell growth at 10 uM; conditions: read-out: Activity; how it was run: as §1
SF-539 = experiment: Cytotoxicity against human SF539 cells assessed as cell growth at 10 uM; conditions: read-out: Activity; how it was run: as §1
DU-145 = experiment: Cytotoxicity against human DU145 cells assessed as cell growth at 10 uM; conditions: read-out: Activity; how it was run: as §2
LOX IMVI = experiment: Cytotoxicity against human LOXIMVI cells assessed as cell growth at 10 uM; conditions: read-out: Activity; how it was run: as §1
SR = experiment: Cytotoxicity against human SR cells assessed as cell growth at 10 uM; conditions: read-out: Activity; how it was run: as §1
SF-268 = experiment: Cytotoxicity against human SF268 cells assessed as cell growth at 10 uM; conditions: read-out: Activity; how it was run: as §1
HOP-92 = experiment: Cytotoxicity against human HOP92 cells assessed as cell growth at 10 uM; conditions: read-out: Activity; how it was run: as §2
SN12C = experiment: Cytotoxicity against human SN12C cells assessed as cell growth at 10 uM; conditions: read-out: Activity; how it was run: as §1
MDA-MB-435 = experiment: Cytotoxicity against human MDA-MB-435 cells assessed as cell growth at 10 uM; conditions: read-out: Activity; how it was run: as §1
KM12 = experiment: Cytotoxicity against human KM12 cells assessed as cell growth at 10 uM; conditions: read-out: Activity; how it was run: as §1
PC-3 = experiment: Cytotoxicity against human PC3 cells assessed as cell growth at 10 uM; conditions: read-out: Activity; how it was run: as §1
HCT-116 = experiment: Cytotoxicity against human HCT116 cells assessed as cell growth at 10 uM; conditions: read-out: Activity; how it was run: as §2
SW-620 = experiment: Cytotoxicity against human SW620 cells assessed as cell growth at 10 uM; conditions: read-out: Activity; how it was run: as §1
NCI-H23 = experiment: Cytotoxicity against human NCI-H23 cells assessed as cell growth at 10 uM; conditions: read-out: Activity; how it was run: as §1
UO-31 = experiment: Cytotoxicity against human UO31 cells assessed as cell growth at 10 uM; conditions: read-out: Activity; how it was run: as §1
NCI-H460 = experiment: Cytotoxicity against human NCI-H460 cells assessed as cell growth at 10 uM; conditions: read-out: Activity; how it was run: as §1
HCC 2998 = experiment: Cytotoxicity against human HCC2998 cells assessed as cell growth at 10 uM; conditions: read-out: Activity; how it was run: as §2
A549 = experiment: Cytotoxicity against human A549 cells assessed as cell growth at 10 uM; conditions: read-out: Activity; how it was run: as §2
NCI-H226 = experiment: Cytotoxicity against human NCI-H226 cells assessed as cell growth at 10 uM; conditions: read-out: Activity; how it was run: as §1
SF-295 = experiment: Cytotoxicity against human SF295 cells assessed as cell growth at 10 uM; conditions: read-out: Activity; how it was run: as §1
BT-549 = experiment: Cytotoxicity against human BT549 cells assessed as cell growth at 10 uM; conditions: read-out: Activity; how it was run: as §2
MCF7 = experiment: Cytotoxicity against human MCF7 cells assessed as cell growth at 10 uM; conditions: read-out: Activity; how it was run: as §1
OVCAR-8 = experiment: Cytotoxicity against human OVCAR8 cells assessed as cell growth at 10 uM; conditions: read-out: Activity; how it was run: as §1
RXF 393 = experiment: Cytotoxicity against human RXF393 cells assessed as cell growth at 10 uM; conditions: read-out: Activity; how it was run: as §1
U-251 = experiment: Cytotoxicity against human U251 cells assessed as cell growth at 10 uM; conditions: read-out: Activity; how it was run: as §1
MDA-MB-468 = experiment: Cytotoxicity against human MDA-MB-468 cells assessed as cell growth at 10 uM; conditions: read-out: Activity; how it was run: as §1
OVCAR-5 = experiment: Cytotoxicity against human OVCAR5 cells assessed as cell growth at 10 uM; conditions: read-out: Activity; how it was run: as §1
HT-29 = experiment: Cytotoxicity against human HT-29 cells assessed as cell growth at 10 uM; conditions: read-out: Activity; how it was run: as §2
SK-MEL-2 = experiment: Cytotoxicity against human SK-MEL-2 cells assessed as cell growth at 10 uM; conditions: read-out: Activity; how it was run: as §1
[2] = Growth inhibition of human NCI60 cells at 10 uM after 48 hrs by sulforhodamine B assay relative to control; conditions: NCI60, 48 h, read-out: GI
How it was run: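 Single-dose NCI screen at 10 µM across the 60-line panel, 48 h exposure at 37 °C after a 24 h preincubation. Adherent cells were fixed with cold TCA and stained with 0.4% SRB, and absorbance was read at 515 nm. Inhibition % was taken as 100 minus growth %, and the mean across all lines was reported.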

[3] = Cytotoxicity against human […] cells assessed as cell growth at 10 uM; conditions: read-out: Activity; how it was run: as §1
SNB-19 = experiment: Cytotoxicity against human SNB19 cells assessed as cell growth at 10 uM; conditions: read-out: Activity; how it was run: as §1
Malme-3M = experiment: Cytotoxicity against human MALME-3M cells assessed as cell growth at 10 uM; conditions: read-out: Activity; how it was run: as §1
K562 = experiment: Cytotoxicity against human K562 cells assessed as cell growth at 10 uM; conditions: read-out: Activity; how it was run: as §2
SNB-75 = experiment: Cytotoxicity against human SNB75 cells assessed as cell growth at 10 uM; conditions: read-out: Activity; how it was run: as §1
ACHN = experiment: Cytotoxicity against human ACHN cells assessed as cell growth at 10 uM; conditions: read-out: Activity; how it was run: as §2
HCT-15 = experiment: Cytotoxicity against human HCT15 cells assessed as cell growth at 10 uM; conditions: read-out: Activity; how it was run: as §2
OVCAR-3 = experiment: Cytotoxicity against human OVCAR-3 cells assessed as cell growth at 10 uM; conditions: read-out: Activity; how it was run: as §1
TK-10 = experiment: Cytotoxicity against human TK10 cells assessed as cell growth at 10 uM; conditions: read-out: Activity; how it was run: as §1
UACC-257 = experiment: Cytotoxicity against human UACC257 cells assessed as cell growth at 10 uM; conditions: read-out: Activity; how it was run: as §1
EKVX = experiment: Cytotoxicity against human EKVX cells assessed as cell growth at 10 uM; conditions: read-out: Activity; how it was run: as §2
SK-MEL-5 = experiment: Cytotoxicity against human SK-MEL-5 cells assessed as cell growth at 10 uM; conditions: read-out: Activity; how it was run: as §1
SK-MEL-28 = experiment: Cytotoxicity against human SK-MEL-28 cells assessed as cell growth at 10 uM; conditions: read-out: Activity; how it was run: as §1
NCI/ADR-RES = experiment: Cytotoxicity against human NCI/ADR-RES cells assessed as cell growth at 10 uM; conditions: read-out: Activity; how it was run: as §1
NCI-H522 = experiment: Cytotoxicity against human NCI-H522 cells assessed as cell growth at 10 uM; conditions: read-out: Activity; how it was run: as §1
786-0 = experiment: Cytotoxicity against human 786-0 cells assessed as cell growth at 10 uM; conditions: read-out: Activity; how it was run: as §2
MOLT-4 = experiment: Cytotoxicity against human MOLT4 cells assessed as cell growth at 10 uM; conditions: read-out: Activity; how it was run: as §1
UACC-62 = experiment: Cytotoxicity against human UACC62 cells assessed as cell growth at 10 uM; conditions: read-out: Activity; how it was run: as §1
IGROV-1 = experiment: Cytotoxicity against human IGROV1 cells assessed as cell growth at 10 uM; conditions: read-out: Activity; how it was run: as §2
SK-OV-3 = experiment: Cytotoxicity against human SKOV3 cells assessed as cell growth at 10 uM; conditions: read-out: Activity; how it was run: as §1
HOP-62 = experiment: Cytotoxicity against human HOP62 cells assessed as cell growth at 10 uM; conditions: read-out: Activity; how it was run: as §2
CAKI-1 = experiment: Cytotoxicity against human Caki1 cells assessed as cell growth at 10 uM; conditions: read-out: Activity; how it was run: as §2
HL-60(TB) = experiment: Cytotoxicity against human HL-60(TB) cells assessed as cell growth at 10 uM; conditions: read-out: Activity
How it was run: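 NCI 60-cell panel screen at a single concentration of 10 µM. Cells are grown in RPMI 1640 with 5% FBS and 2 mM L-glutamine and read by SRB protein staining at 515 nm. Percent growth is measured relative to time-zero and untreated controls; inhibition % is 100 minus growth %.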

M14 = experiment: Cytotoxicity against human M14 cells assessed as cell growth at 10 uM; conditions: read-out: Activity; how it was run: as §1

COc1cc(C)cc(-c2nn(CC#N)cc2-c2ccnc(-c3ccc(Oc4ccccc4)cc3)c2)c1
growth at 10 µM (MDA-MB-231): 88.6%
growth at 10 µM (NCI-H322M): 96.3%
growth at 10 µM (A498): 85.3%
growth at 10 µM [1]: 94.3%
growth at 10 µM (CCRF-CEM): 91.3%
growth at 10 µM (COLO 205): 98.6%
growth at 10 µM (T47D): 20.1%
growth at 10 µM (OVCAR-4): 82.9%
growth at 10 µM (SF-539): 95.3%
growth at 10 µM (DU-145): 105%
growth at 10 µM (LOX IMVI): 98%
growth at 10 µM (SR): 95.8%
growth at 10 µM (SF-268): 96.9%
growth at 10 µM (HOP-92): 85.5%
growth at 10 µM (SN12C): 84.8%
growth at 10 µM (MDA-MB-435): 98.1%
growth at 10 µM (KM12): 100%
growth at 10 µM (PC-3): 91.9%
growth at 10 µM (HCT-116): 81.8%
growth at 10 µM (SW-620): 98.6%
growth at 10 µM (NCI-H23): 88.3%
growth at 10 µM (UO-31): 84.8%
growth at 10 µM (NCI-H460): 106%
growth at 10 µM (HCC 2998): 93.9%
growth at 10 µM (A549): 85.8%
growth at 10 µM (NCI-H226): 66.5%
growth at 10 µM (SF-295): 95.1%
growth at 10 µM (BT-549): 96.3%
growth at 10 µM (MCF7): 72.1%
growth at 10 µM (OVCAR-8): 84.4%
growth at 10 µM (RXF 393): 64.2%
growth at 10 µM (U-251): 88.4%
growth at 10 µM (MDA-MB-468): 23.6%
growth at 10 µM (OVCAR-5): 90.2%
growth at 10 µM (HT-29): 73.9%
growth at 10 µM (SK-MEL-2): 85.2%
inhibition of growth at 10 µM [2]: 13.5%
growth at 10 µM [3]: 83%
growth at 10 µM (SNB-19): 88.5%
growth at 10 µM (Malme-3M): 112%
growth at 10 µM (K562): 88%
growth at 10 µM (SNB-75): 74.4%
growth at 10 µM (ACHN): 85.4%
growth at 10 µM (HCT-15): 71%
growth at 10 µM (OVCAR-3): 109%
growth at 10 µM (TK-10): 88.6%
growth at 10 µM (UACC-257): 91.6%
growth at 10 µM (EKVX): 98.2%
growth at 10 µM (SK-MEL-5): 53.8%
growth at 10 µM (SK-MEL-28): 104%
growth at 10 µM (NCI/ADR-RES): 80.3%
growth at 10 µM (NCI-H522): 72.5%
growth at 10 µM (786-0): 95%
growth at 10 µM (MOLT-4): 73.7%
growth at 10 µM (UACC-62): 65.8%
growth at 10 µM (IGROV-1): 94.9%
growth at 10 µM (SK-OV-3): 95.4%
growth at 10 µM (HOP-62): 96.1%
growth at 10 µM (CAKI-1): 78.7%
growth at 10 µM (HL-60(TB)): 91.2%
growth at 10 µM (M14): 102%

Source: ChEMBL document CHEMBL1165950, “Design and synthesis of new potent anticancer pyrazoles with high FLT3 kinase inhibitory selectivity” (Bioorg Med Chem, 2010)
